# Only some compounds are listed: those with a hit (about 3.9% of all), similar ones and a draw of the others.
# TAAR1 antag – human TAAR1 antagonism; Q96RJ0; CHO RD-HGA16 TAAR1, Fluo-8 calcium fluorescence, antagonist; inhibition, % at 3 µM; hit rate 1.5% among 360,000;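 active = inhibition above a per-plate cutoff, the mean inhibition of test compounds on that plate plus 3 SD, cut at about 49% in these data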;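 note: 0% = DMSO plus EC80 beta-PEA response and 100% = DMSO alone without agonist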
# Target sequence (Q96RJ0 whole entry, looked up): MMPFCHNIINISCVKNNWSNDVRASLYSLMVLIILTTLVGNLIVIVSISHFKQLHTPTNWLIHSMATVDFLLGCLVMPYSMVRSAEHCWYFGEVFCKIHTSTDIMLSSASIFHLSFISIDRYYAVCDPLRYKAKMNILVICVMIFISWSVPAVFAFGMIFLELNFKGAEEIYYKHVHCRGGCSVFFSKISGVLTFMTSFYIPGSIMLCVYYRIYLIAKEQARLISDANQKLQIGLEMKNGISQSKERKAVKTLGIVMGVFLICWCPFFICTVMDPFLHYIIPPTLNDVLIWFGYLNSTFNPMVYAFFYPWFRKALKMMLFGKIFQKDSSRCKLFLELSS
#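 Test system: hTAAR1-expressing CHO RD-HGA16 cells, Gα16-coupled; Probe or stimulus: EC80 β-phenethylamine stimulus; Compound dosing: single nominal final test compound concentration of 3 µM; Timing: 140 s kinetic read after compound, 140 s after agonist; Signal: Fluo-8 calcium-sensitive fluorescence; Measure: % inhibition of agonist calcium response; Controls: DMSO and EC80 PEA controls.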
# OX1R antag-1 – blocks the human orexin 1 receptor; hit rate 0.43% among 330,000; inhibition, % at 5 µM; CHO/OX1R cells, Fluo-8 calcium fluorescence, orexin A; O43613;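 active = inhibition above its plate's threshold, mean inhibition of all tested compounds on the plate plus 3 SD, cut at about 37% in these data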;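 note: 0% = orexin A challenge wells and 100% = SB-334867-A antagonist wells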
# CHO parental Ca – signal in parental CHO cells, OX1R antagonist counter-screen; parental CHO-K1, ATP-induced calcium, Fluo-8 fluorescence; inhibition, % at 5.6 µM; hit rate 0.63% among 330,000;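 active = inhibition above that plate's mean sample inhibition plus 3 SD, cut at about 26% in these data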;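 note: 0% = ATP-challenged DMSO wells and 100% = DMSO wells without ATP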
#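 Test system: untransfected parental CHO cell line. Compound: one dose, 5.6 µM nominal. Detection: intracellular calcium via Fluo-8 no-wash fluorescent dye. Measure: % inhibition. Benchmarks: ATP-challenged DMSO wells low, unchallenged DMSO wells high.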
# TAAR1 ag – human TAAR1 agonism; Q96RJ0; hit rate 0.99% among 360,000; CHO RD-HGA16 TAAR1, Fluo-8 calcium fluorescence; vehicle wells 0%, saturating PEA agonist 100%; activation, % at 3 µM;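 active = activation above the mean activation of all test compounds in the run plus 3 SD, cut at about 38% in these data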
#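 System: CHO RD-HGA16 cells carrying human TAAR1 plus Gα16; Incubation: 17-24 h seeding, 75 min 37 °C dye, 30 min RT; Measured by: Fluo-8 fluorescence, 5 s baseline then 140 s kinetic read; Control set: DMSO and PEA EC100; Replication: single well for each compound.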
# OX1R antag-2 – blocks the human orexin 1 receptor. O43613. OX1R-expressing cells, FRET antagonist read-out. inhibition, % at 6.6 µM. hit rate 1.8% among 330,000. AID 485270; in the data active = inhibition mostly above about 38%, no sharp cut-off; inactive = mostly below about 40%;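 note: 0% = agonist challenge alone and 100% = reference antagonist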
# The depositor's hits bear a star; . = no result shown.
SMILES,TAAR1 antag,OX1R antag-1,CHO parental Ca,TAAR1 ag,OX1R antag-2
O=C(CCc1ccccc1)Nc1cccc(NC(=O)CCc2ccccc2)c1,16.2,18.9,-29.4,19.3,48.2*
CSc1cccc(NC(=O)/C=C/c2ccc(Cl)cc2)c1,45.0,6.3,-12.0,3.8,91.5*
Cc1cc2cc(C(c3nnnn3Cc3ccccc3)N3CCc4ccccc43)c(=O)[nH]c2cc1C (stereo not given),0.3,7.5,-28.1,5.6,46.3*
C[C@H]1Cn2cnc(C(=O)N(C)Cc3ccccc3)c2C(=O)N1,-5.1,.,.,-0.9,.
CCc1nc2ccc(C(=O)N3CCCCC3)cn2c1N(C)CCCc1ccccc1,-16.9,.,.,0.7,.
O=C(Cc1c[nH]c2ccccc12)Nc1ccc(Nc2cccnc2)c(Br)c1,42.3,.,.,2.4,.
O=C(c1ccc(Cl)c(S(=O)(=O)N2CCOCC2)c1)N1CCN(Cc2ccccc2)CC1,12.3,-22.8,-16.8,8.3,12.9
O=C(COCc1ccccc1)N[C@@H]1c2ccccc2CC[C@H]1OCc1ccccc1,13.6,-29.6,-20.1,2.1,14.8
O=S(=O)(N1CCCCC1)n1nnc2cc3ccccc3cc21,-24.9,.,.,4.1,.
CCCC(NCC(O)COc1ccc(-c2ccccc2)cc1)c1ccccc1 (stereo not given),-6.2,38.0,53.4*,40.3*,-1.0
CCCN1C(=O)SC(CC(=O)Nc2ccccc2)C1=O (stereo not given),4.5,-23.0,-8.3,7.5,11.8
N#C/C(=N\Nc1ccc(F)cc1)C(=O)C1CC1,-20.8,3.8,0.2,7.7,9.1
CC(C)c1cccc(C(C)C)c1NC(=O)OC1CCCCC1,-27.4,.,.,0.3,.
COc1cc(-c2coc3c(C(=O)NCc4ccc(N(C)C)cc4)cccc23)ccc1O,20.4,.,.,0.4,.
Cc1ccc(NC(=O)COc2ccc(N(C)C(=O)C(C)(C)C)cc2)cc1S(=O)(=O)N1CCCCC1,51.9*,72.8*,77.9*,10.2,19.8
COc1cccc(CNCCc2c[nH]c3ccccc23)c1OCc1ccc(F)cc1,31.8,-2.3,-9.2,28.0,15.9
C/C(=N\NC(=O)c1cc(-c2cccc([N+](=O)[O-])c2)n[nH]1)c1ccccc1O,3.1,-14.4,-10.4,0.3,43.4
CCSc1cc(C)nc2c(-c3ccccc3)cnn12,-37.4,-4.3,-19.0,-0.6,59.5*
O=C(c1cccc(S(=O)(=O)N2CCCC2)c1)c1nnc(-c2ccncc2)o1,-9.3,-8.6,-1.9,-0.5,43.0*
COc1ccc(-n2nc(C(=O)NCC(=O)Nc3cccc(NC(C)=O)c3)c3ccccc3c2=O)cc1,35.7,-11.3,-10.9,4.8,38.6
O=C(/C=C/c1ccco1)Nc1ccc(Oc2ccc(Cl)cc2)cc1,78.1*,10.8,16.6,9.8,65.7
Cc1cccc(C(=O)n2c(=S)nc3cc(C)ccn32)c1,-12.6,-6.5,-11.8,0.0,41.4*
O=S1(=O)N[C@@H](Cc2ccccc2)COc2cc(NC3CC3)ccc21,-29.0,.,.,1.0,.
COc1cccc(N2CCN(c3ncnc4c3[nH]c3ccc(F)cc34)CC2C)c1 (stereo not given),93.1*,98.6*,95.8*,26.9,86.0*
Cc1ccc(C(=O)c2coc3c2C(=O)C(=O)c2ccccc2-3)cc1,21.6,1.4,-25.2,13.1,46.8*
SMILES,TAAR1 antag,OX1R antag-1,CHO parental Ca,TAAR1 ag,OX1R antag-2
NC(=O)NC(=O)c1nccnc1C(=O)O,9.3,5.2,-3.9,-0.4,-1.7
COC(=O)c1ccc(NC(=O)c2ccc3nsnc3c2)cc1,-8.0,-17.6,-3.5,22.0,12.4
CCOC(=O)[C@]12CCCC=C1N(Cc1cccc3ccccc13)C(=O)[C@H](CC(=O)N1CCCCC1)C2,3.9,.,.,3.0,.
Cc1c(C(=O)N/N=C/c2cccnc2)nnn1-c1nonc1N,8.8,-50.2,4.7,7.0,11.6
O=C(/C=C/c1ccccc1Cl)Nc1cccc(S(=O)(=O)NC2=NCCCCC2)c1,-1.1,-16.3,-4.9,4.6,15.9
CCn1c(O)c(C=Nc2ccccc2)sc1=S,16.5,-20.6,-14.2,8.9,59.4*
COCCn1c(SCC#N)nnc1-c1ccc([N+](=O)[O-])cc1,22.1,-15.1,-5.7,7.6,72.1*
COc1ccc(NC(=O)CCNS(=O)(=O)c2cccc3nsnc23)c(OC)c1,-19.1,-16.1,-3.4,4.8,73.4*
CN(C)CCNC(=O)c1coc(=O)c(Br)c1,15.0,-2.4,-11.6,1.0,37.5
Cc1ccc2nc3c(cc(C(=O)NCC4CCCO4)c(=N)n3C3CCCC3)c(=O)n2c1 (stereo not given),2.2,-20.7,-13.5,-3.9,57.9*
COc1ccc(C(=O)Nc2cccc(/C=C(\CCC(=O)O)c3nc4ccccc4s3)c2)cc1,51.6*,-11.8,-10.4,12.6,22.5
CCOC(=O)[C@]12CCC=C1N(Cc1cccc3ccccc13)C(=O)[C@H](CC(=O)NCCCOC)C2,-5.8,.,.,-1.9,.
COC(=O)[C@]12C[C@H](CC(=O)NCc3cccc(C(F)(F)F)c3)C(=O)N(CCC3=CCCCC3)C1=C[C@H](COCc1ccccc1)O[C@@H]2C,-21.0,.,.,-0.4,.
NCCCC[C@@H]1NC(=O)c2cc([N+](=O)[O-])cc(I)c2SC[C@@H](C(N)=O)NC(=O)[C@H](Cc2ccc(O)cc2)NC1=O,.,-16.2,7.9,.,72.9*
COCCn1c(N)c(C(=O)NCC2CCCO2)c2nc3ccccc3nc21 (stereo not given),48.7*,-18.2,-17.4,14.5,38.2
CCN(CC)CCN(C)C(=O)CCc1nnc(-c2ccc(C)s2)o1,-1.2,-7.3,-7.2,2.2,15.8
COc1cc2c(cc1NC(=O)C(C)Sc1ccc(NC(C)=O)cc1)oc1ccccc12 (stereo not given),49.8*,16.5,18.6,8.9,49.1
CC(C)[C@H](NC(=O)[C@@H]1Cc2c([nH]c3ccccc23)C2c3ccccc3C(=O)N21)C(=O)N1CCC[C@H]1C(=O)O (stereo not given in full),-22.8,.,.,2.2,.
CC(NCC(O)COc1ccc(Br)cc1)c1ccccc1 (stereo not given),3.3,4.6,-20.5,43.0*,11.0
O=C(NC(c1ccc(-c2ccccc2)cc1)c1cnccn1)C1CCN(Cc2ccc3c(c2)OCO3)CC1 (stereo not given),22.3,.,.,23.6,.
Cc1ccc(S(=O)(=O)c2c(C)nn(C(C)(C)C)c2OC(=O)CC(C)C)cc1,-35.6,-12.1,31.1*,0.1,16.0
CC(=O)C1=C(C)N(Cc2ccc(Br)cc2)C(=S)NC1c1cccc(F)c1 (stereo not given),27.5,.,.,-0.5,.
CCn1cc(/C=N/N=C2\CCC3C4CCc5cc(O)ccc5C4CC[C@]23C)c(C)n1 (stereo not given in full),33.5,29.7,38.1*,11.1,52.6
O=[N+]([O-])c1nn(-c2ccc3c(c2)OCCO3)n(O)c1=NCCCO,-2.9,-18.9,4.6,7.1,73.7*

# Screening data (PubChem BioAssay)
